Experiments:
Assay type in all cases: functional
Conditions in all cases: read-out: IZ
Klebsiella pneumoniae [1] = assay: Antibacterial activity against beta-lactamase-positive ESBL-positive sKlebsiella pneumoniae assessed as decrease in zone of inhibition at 30 ug by disk diffusion method
Summary of the method: (§1)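 ESBL screen of β-lactamase-positive enteric isolates by disk diffusion using cefotaxime and ceftazidime disks (30 μg each) alone.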

Escherichia coli [2] = assay: Antibacterial activity against beta-lactamase-positive ESBL-positive Escherichia coli assessed as […] in zone of inhibition at 30 ug by disk diffusion method in presence of clavulanic acid
Summary of the method: (§2)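 ESBL confirmation by disk diffusion using cefotaxime and ceftazidime disks (30 μg each) combined with a 10 μg clavulanic acid disk, compared against the disks alone.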

Klebsiella pneumoniae [3] = assay: Antibacterial activity against beta-lactamase-positive ESBL-positive Klebsiella pneumoniae assessed as […] in zone of inhibition at 30 ug by disk diffusion method in presence of clavulanic acid; summary of the method: as §2
Escherichia coli [4] = assay: Antibacterial activity against beta-lactamase-positive ESBL-positive Escherichia coli assessed as […] in zone of inhibition at 30 ug by disk diffusion method; summary of the method: as §1

Measured: zone of inhibition at 30 µg/disc

O=C(O)[C@H]1/C(=C/CO)O[C@@H]2CC(=O)N21 [CLAVULANIC ACID]
≥ 5 mm: all assays above
